ChEMBL document CHEMBL1649436, “Antiviral activity of MK-4965, a novel nonnucleoside reverse transcriptase inhibitor” (Antimicrob Agents Chemother, 2009)

What was measured:
Format in all cases: functional
[1] = system: Human immunodeficiency virus 1; test: Antiviral activity against HIV1 CRF02_AG harboring mutant reverse transcriptase relative to HIV1 CNDO with wild type reverse transcriptase
How it was run: (§1)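 Single-cycle PhenoScreen assay run by Monogram Biosciences, using viruses carrying RT sequences from clinical isolates, subtypes/CRFs or PI/NRTI-resistant clade B viruses; nine serial drug concentrations; activity expressed relative to drug-sensitive reference strain CNDO (protease and RT from NL4-3), with multidrug-resistant MDRC4 as assay-performance control.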

[2] = system: Human immunodeficiency virus 1; test: Antiviral activity against HIV1 CRF17_BF harboring mutant reverse transcriptase relative to HIV1 CNDO with wild type reverse transcriptase; how it was run: as §1
[3] = system: Human immunodeficiency virus 1; test: Antiviral activity against NRTI-, PI-resistant HIV1 harboring mutant reverse transcriptase relative to HIV1 CNDO with wild type reverse transcriptase; how it was run: as §1

Nc1ccn([C@@H]2CS[C@H](CO)O2)c(=O)n1 [LAMIVUDINE]
fold change (FC) [1]: 1.31 | fold change (FC) [2]: 1.37 | fold change (FC) [3]: 5.96
